One block for each compound: values may come before it.
How the values were obtained:
MCF7 [1] = assay: Antiproliferative activity in human MCF7 cells by sulforhodamine B assay; type: functional, cell-based
Method in brief: (§1)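 Cells grown in D-MEM with 10% (v/v) FBS, 100 U/mL penicillin G and 100 μg/mL streptomycin, at 37 °C under 5% CO2 and 95% humidity. Cytotoxic and antiproliferative effects were measured by the sulforhodamine B method of Skehan et al. CC50 (cytotoxic) or IC50 (antiproliferative) is the concentration giving 50% growth reduction. Docetaxel was the positive control. Triplicate tests.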

[2] = Selectivity index, ratio of antiproliferative IC50 for African green monkey Vero cells to antiproliferative IC50 for human Hep2 cells; type: toxicity; conditions: Vero cells versus Hep2 cells, read-out: Ratio IC50
Method in brief: (§2)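 Selectivity index for harmfulness to normal cells: the normal-cell (Vero or HEK293) CC50 or IC50 over the cancer-cell value from the same assay type. Each value is from sulforhodamine B growth-reduction tests done in triplicate in D-MEM/10% FBS at 37 °C, 5% CO2.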

[3] = Selectivity index, ratio of antiproliferative IC50 for African green monkey Vero cells to antiproliferative IC50 for human MDA-MB-231 cells; type: toxicity; conditions: Vero cells versus MDA-MB-231 cells, read-out: Ratio IC50
[4] = Selectivity index, ratio of antiproliferative IC50 for HEK293 cells to antiproliferative IC50 for human HeLa cells; type: toxicity; conditions: HEK293 cells versus HeLa cells, read-out: Ratio IC50; method in brief: as §2
DU-145 [5] = assay: Antiproliferative activity in human DU145 cells by sulforhodamine B assay; type: functional, cell-based; method in brief: as §1
[6] = Selectivity index, ratio of antiproliferative IC50 for African green monkey Vero cells to antiproliferative IC50 for human MCF7 cells; type: toxicity; conditions: Vero cells versus MCF7 cells, read-out: Ratio IC50; method in brief: as §2
HeLa [7] = assay: Antiproliferative activity in human HeLa cells by sulforhodamine B assay; type: functional, cell-based; method in brief: as §1
[8] = Selectivity index, ratio of antiproliferative IC50 for HEK293 cells to antiproliferative IC50 for human KB cells; type: toxicity; conditions: HEK293 cells versus KB cells, read-out: Ratio IC50; method in brief: as §2
[9] = Selectivity index, ratio of antiproliferative IC50 for HEK293 cells to antiproliferative IC50 for human SiHa cells; type: toxicity; conditions: HEK293 cells versus SiHa cells, read-out: Ratio IC50; method in brief: as §2
MDA-MB-231 [10] = assay: Antiproliferative activity in human MDA-MB-231 cells by sulforhodamine B assay; type: functional, cell-based; method in brief: as §1
SiHa [11] = assay: Antiproliferative activity in human SiHa cells by sulforhodamine B assay; type: functional, cell-based; method in brief: as §1
[12] = Selectivity index, ratio of antiproliferative IC50 for African green monkey Vero cells to antiproliferative IC50 for human KB cells; type: toxicity; conditions: Vero cells versus KB cells, read-out: Ratio IC50; method in brief: as §2
[13] = Selectivity index, ratio of cytotoxic CC50 for African green monkey Vero cells to cytotoxic CC50 for human SiHa cells; type: toxicity; conditions: Vero cells versus SiHa cells, read-out: Selectivity Index; method in brief: as §2
[14] = Selectivity index, ratio of antiproliferative IC50 for HEK293 cells to antiproliferative IC50 for human MDA-MB-231 cells; type: toxicity; conditions: HEK293 cells versus MDA-MB-231 cells, read-out: Ratio IC50
KB [15] = assay: Cytotoxic activity in human KB cells by sulforhodamine B assay; type: functional
Method in brief: (§3)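 Cell lines grown in D-MEM with 10% (v/v) FBS, 100 U/mL penicillin G and 100 μg/mL streptomycin at 37 °C, 5% CO2, 95% humidity. Cytotoxicity was measured by the Skehan method. CC50 was taken as the concentration that reduces cell growth by 50%. Docetaxel served as positive control, and each test was run in triplicate.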

[16] = Selectivity index, ratio of antiproliferative IC50 for African green monkey Vero cells to antiproliferative IC50 for human SiHa cells; type: toxicity; conditions: Vero cells versus SiHa cells, read-out: Ratio IC50; method in brief: as §2
[17] = Selectivity index, ratio of cytotoxic CC50 for African green monkey Vero cells to cytotoxic CC50 for human MDA-MB-231 cells; type: toxicity; conditions: Vero cells versus MDA-MB-231 cells, read-out: Selectivity Index; method in brief: as §2
HeLa [18] = assay: Cytotoxic activity in human HeLa cells by sulforhodamine B assay; type: functional; method in brief: as §3
[19] = Selectivity index, ratio of cytotoxic CC50 for HEK293 cells to cytotoxic CC50 for human DU145 cells; type: toxicity; conditions: HEK293 cells versus DU145 cells, read-out: Selectivity Index
[20] = Selectivity index, ratio of cytotoxic CC50 for African green monkey Vero cells to cytotoxic CC50 for human KB cells; type: toxicity; conditions: Vero cells versus KB cells, read-out: Selectivity Index; method in brief: as §2
[21] = Selectivity index, ratio of antiproliferative IC50 for HEK293 cells to antiproliferative IC50 for human DU145 cells; type: toxicity; conditions: HEK293 cells versus DU145 cells, read-out: Ratio IC50
[22] = Cytotoxic activity in HEK293 cells by sulforhodamine B assay; type: cell-based; conditions: human; method in brief: as §1
[23] = Selectivity index, ratio of cytotoxic CC50 for African green monkey Vero cells to cytotoxic CC50 for human HeLa cells; type: toxicity; conditions: Vero cells versus HeLa cells, read-out: Selectivity Index; method in brief: as §2
SiHa [24] = assay: Cytotoxic activity in human SiHa cells by sulforhodamine B assay; type: functional; method in brief: as §3
KB [25] = assay: Antiproliferative activity in human KB cells by sulforhodamine B assay; type: functional, cell-based; method in brief: as §1
[26] = Selectivity index, ratio of cytotoxic CC50 for African green monkey Vero cells to cytotoxic CC50 for human MCF7 cells; type: toxicity; conditions: Vero cells versus MCF7 cells, read-out: Selectivity Index; method in brief: as §2
[27] = Cytotoxic activity in African green monkey Vero cells by sulforhodamine B assay; type: cell-based; conditions: chlorocebus sabaeus; method in brief: as §1
Vero = assay: Antiproliferative activity in African green monkey Vero cells by sulforhodamine B assay; type: cell-based; conditions: Chlorocebus sabaeus; method in brief: as §1
HEK293 = assay: Antiproliferative activity in HEK293 cells by sulforhodamine B assay; type: cell-based; conditions: Homo sapiens; method in brief: as §1
HEp-2 [28] = assay: Antiproliferative activity in human Hep2 cells by sulforhodamine B assay; type: functional, cell-based; method in brief: as §1
[29] = Selectivity index, ratio of antiproliferative IC50 for HEK293 cells to antiproliferative IC50 for human Hep2 cells; type: toxicity; conditions: HEK293 cells versus Hep2 cells, read-out: Ratio IC50
[30] = Selectivity index, ratio of cytotoxic CC50 for HEK293 cells to cytotoxic CC50 for human MDA-MB-231 cells; type: toxicity; conditions: HEK293 cells versus MDA-MB-231 cells, read-out: Selectivity Index; method in brief: as §2
[31] = Selectivity index, ratio of cytotoxic CC50 for African green monkey Vero cells to cytotoxic CC50 for human Hep2 cells; type: toxicity; conditions: Vero cells versus Hep2 cells, read-out: Selectivity Index
[32] = Selectivity index, ratio of antiproliferative IC50 for African green monkey Vero cells to antiproliferative IC50 for human DU145 cells; type: toxicity; conditions: Vero cells versus DU145 cells, read-out: Ratio IC50
[33] = Selectivity index, ratio of cytotoxic CC50 for HEK293 cells to cytotoxic CC50 for human MCF7 cells; type: toxicity; conditions: HEK293 cells versus MCF7 cells, read-out: Selectivity Index; method in brief: as §2
[34] = Selectivity index, ratio of antiproliferative IC50 for African green monkey Vero cells to antiproliferative IC50 for human HeLa cells; type: toxicity; conditions: Vero cells versus HeLa cells, read-out: Ratio IC50; method in brief: as §2
[35] = Selectivity index, ratio of antiproliferative IC50 for HEK293 cells to antiproliferative IC50 for human MCF7 cells; type: toxicity; conditions: HEK293 cells versus MCF7 cells, read-out: Ratio IC50; method in brief: as §2
DU-145 [36] = assay: Cytotoxic activity in human DU145 cells by sulforhodamine B assay; type: functional; method in brief: as §3
MCF7 [37] = assay: Cytotoxic activity in human MCF7 cells by sulforhodamine B assay; type: functional; method in brief: as §3
[38] = Selectivity index, ratio of cytotoxic CC50 for HEK293 cells to cytotoxic CC50 for human HeLa cells; type: toxicity; conditions: HEK293 cells versus HeLa cells, read-out: Selectivity Index; method in brief: as §2
[39] = Selectivity index, ratio of cytotoxic CC50 for HEK293 cells to cytotoxic CC50 for human SiHa cells; type: toxicity; conditions: HEK293 cells versus SiHa cells, read-out: Selectivity Index; method in brief: as §2
HEp-2 [40] = assay: Cytotoxic activity in human Hep2 cells by sulforhodamine B assay; type: functional; method in brief: as §3
MDA-MB-231 [41] = assay: Cytotoxic activity in human MDA-MB-231 cells by sulforhodamine B assay; type: functional; method in brief: as §3
[42] = Selectivity index, ratio of cytotoxic CC50 for African green monkey Vero cells to cytotoxic CC50 for human DU145 cells; type: toxicity; conditions: Vero cells versus DU145 cells, read-out: Selectivity Index; method in brief: as §2
[43] = Selectivity index, ratio of cytotoxic CC50 for HEK293 cells to cytotoxic CC50 for human KB cells; type: toxicity; conditions: HEK293 cells versus KB cells, read-out: Selectivity Index; method in brief: as §2
[44] = Selectivity index, ratio of cytotoxic CC50 for HEK293 cells to cytotoxic CC50 for human Hep2 cells; type: toxicity; conditions: HEK293 cells versus Hep2 cells, read-out: Selectivity Index; method in brief: as §2

IC50 (MCF7 [1]): 10 nM
IC50 (DU-145 [5]): 10 nM
IC50 (HeLa [7]): 70 nM
IC50 (MDA-MB-231 [10]): 70 nM
IC50 (KB [25]): 50 nM
SMILES: CC(=O)O[C@@]12CO[C@@H]1C[C@H](O)[C@@]1(C)C(=O)[C@H](O)C3=C(C)[C@@H](OC(=O)[C@H](O)[C@@H](NC(=O)OC(C)(C)C)c4ccccc4)C[C@@](O)([C@@H](OC(=O)c4ccccc4)[C@H]21)C3(C)C [DOCETAXEL ANHYDROUS]
selectivity ratio [2]: 2.2
selectivity ratio [3]: 1.9
selectivity ratio [4]: 1.6
selectivity ratio [6]: 13
selectivity ratio [8]: 2.2
selectivity ratio [9]: 1.2
IC50 (SiHa [11]): 90 nM
selectivity ratio [12]: 2.6
selectivity ratio [13]: 5.9
selectivity ratio [14]: 1.6
CC50 (KB [15]): 180 nM
selectivity ratio [16]: 1.4
selectivity ratio [17]: 6.8
CC50 (HeLa [18]): 90 nM
selectivity ratio [19]: 2
selectivity ratio [20]: 7.2
selectivity ratio [21]: 11
CC50 [22]: 1600 nM
selectivity ratio [23]: 14.4
CC50 (SiHa [24]): 220 nM
selectivity ratio [26]: 130
CC50 [27]: 1300 nM
IC50 (Vero): 130 nM
IC50 (HEK293): 110 nM
IC50 (HEp-2 [28]): 60 nM
selectivity ratio [29]: 1.8
selectivity ratio [30]: 8.4
selectivity ratio [31]: 21.6
selectivity ratio [32]: 13
selectivity ratio [33]: 160
selectivity ratio [34]: 1.9
selectivity ratio [35]: 11
CC50 (DU-145 [36]): 810 nM
CC50 (MCF7 [37]): 10 nM
selectivity ratio [38]: 17.7
selectivity ratio [39]: 7.3
CC50 (HEp-2 [40]): 60 nM
CC50 (MDA-MB-231 [41]): 190 nM
selectivity ratio [42]: 1.6
selectivity ratio [43]: 8.8
selectivity ratio [44]: 26.6

SMILES: C=C(C)[C@@H]1CC[C@]2(C(=O)O)CC[C@]3(C)[C@H](CC[C@@H]4[C@@]5(C)CC[C@H](O)C(C)(C)[C@@H]5CC[C@]43C)[C@@H]12 [BETULINIC ACID]
IC50 (MCF7 [1]): 56300 nM
selectivity ratio [4]: 7
IC50 (DU-145 [5]): > 500000 nM
selectivity ratio [6]: 1.3
IC50 (HeLa [7]): 47600 nM
selectivity ratio [8]: 12
selectivity ratio [9]: 4.8
IC50 (MDA-MB-231 [10]): > 500000 nM
IC50 (SiHa [11]): 70100 nM
selectivity ratio [12]: 2.6
selectivity ratio [13]: 13
CC50 (KB [15]): 15600 nM
selectivity ratio [16]: 1
selectivity ratio [17]: 0.4
CC50 (HeLa [18]): 32600 nM
selectivity ratio [20]: 2.4
CC50 [22]: 80000 nM
selectivity ratio [23]: 1.6
CC50 (SiHa [24]): 28900 nM
IC50 (KB [25]): 28100 nM
selectivity ratio [26]: 0.7
CC50 [27]: 38100 nM
IC50 (Vero): 72100 nM
IC50 (HEK293): 336000 nM
IC50 (HEp-2 [28]): > 500000 nM
selectivity ratio [30]: 0.8
selectivity ratio [31]: 1.3
selectivity ratio [33]: 1.6
selectivity ratio [34]: 1.5
selectivity ratio [35]: 6
CC50 (DU-145 [36]): > 500000 nM
CC50 (MCF7 [37]): 49600 nM
selectivity ratio [38]: 2.5
selectivity ratio [39]: 2.8
CC50 (HEp-2 [40]): 48200 nM
CC50 (MDA-MB-231 [41]): 94300 nM
selectivity ratio [43]: 5.1
selectivity ratio [44]: 1.6

From ChEMBL document CHEMBL4130545, “Lupane-Type Triterpenes of Phoradendron vernicosum” (J Nat Prod, 2017)
